# Assay results from ChEMBL document CHEMBL1795208 (J Med Chem, 2011).
# Activity calls are given as the source filed them. No cut-off for these calls is given here.
# Assays:
# SK-BR-3 [1] = experiment: Ratio of novobiocin IC50 to compound IC50 for human SKBR3 cells expressing HER2; type: functional
# SK-BR-3 [2] = experiment: Antiproliferative activity against human SKBR3 cells expressing HER2 after 72 hrs by MTS/PMS assay; type: functional, cell-based; conditions: SK-BR-3, 72 h
# Outline: (§1)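 Cells kept in Advanced DMEM/F12 (1:1) with non-essential amino acids, 2 mM L-glutamine, penicillin, streptomycin and 10% FBS at 37 °C, 5% CO2. Seeded at 2000/well, attached overnight. Compound added in DMSO across a concentration range (1% DMSO final) for 72 h. Viable cells read by MTS/PMS and normalized to 1% DMSO controls (100%). IC50 taken from separate triplicate experiments.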
# MCF7 = experiment: Antiproliferative activity against human MCF7 cells expressing estrogen receptor after 72 hrs by MTS/PMS assay; type: functional, cell-based; conditions: MCF7, 72 h; outline: as §1
# [3] = Antiproliferative activity against human androgen-independent PC3MM2 cells after 72 hrs by MTS/PMS assay; type: functional, cell-based; conditions: PC3MM2, 72 h; outline: as §1
# [4] = target: T1, Heat shock protein HSP90 (Homo sapiens) (UniProt P07900+P08238); experiment: Inhibition of Hsp90 in human MCF7 cells assessed as Her2 degradation after 24 hrs by Western blot analysis; type: cell-based
# Outline: (§2)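 MCF-7 cells grown as for proliferation and treated with compound at various concentrations, GDA, or DMSO vehicle (1% DMSO final) for 24 h. Lysed in RIPA with 1 mM PMSF, 2 mM orthovanadate and protease inhibitors on ice for 1 h, then clarified at 14000g. Protein measured by BCA. 20 µg run reducing, transferred to nitrocellulose and probed with specific antibodies.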
# [5] = target: T1, Heat shock protein HSP90 (Homo sapiens); experiment: Inhibition of Hsp90 in human MCF7 cells assessed as Akt degradation after 24 hrs by Western blot analysis; type: cell-based; outline: as §2
# [6] = target: T1, Heat shock protein HSP90 (Homo sapiens); experiment: Inhibition of Hsp90 in human MCF7 cells assessed as Raf1 degradation after 24 hrs by Western blot analysis; type: cell-based; outline: as §2
# [7] = target: T1, Heat shock protein HSP90 (Homo sapiens); experiment: Inhibition of Hsp90 in human MCF7 cells assessed as Her2 degradation at IC50 concentration after 24 hrs by Western blot analysis; type: cell-based
# [8] = target: T1, Heat shock protein HSP90 (Homo sapiens); experiment: Inhibition of Hsp90 in human MCF7 cells assessed as Akt degradation at IC50 concentration after 24 hrs by Western blot analysis; type: cell-based
# [9] = target: T1, Heat shock protein HSP90 (Homo sapiens); experiment: Inhibition of Hsp90 in human MCF7 cells assessed as Raf1 degradation at IC50 concentration after 24 hrs by Western blot analysis; type: cell-based
IC50 (SK-BR-3 [2]),IC50 (MCF7),inhibition [4],inhibition [5],inhibition [6],inhibition [7],inhibition [8],inhibition [9],Structure (SMILES),Ratio IC50 (SK-BR-3 [1]),IC50 [3]
,,,,,,,,COc1cccc(-c2cc(C(=O)Nc3cc4cc(OC)c(O[C@@H]5OC[C@@H]6OC(=O)O[C@H]56)c(C)c4oc3=O)ccc2OC)c1,500,
11.1 µM,10.8 µM,,,,,,,COc1cccc(-c2cc(C(=O)Nc3cc4ccc(O[C@H]5OCC[C@@H](O)[C@H]5O)c(OC)c4oc3=O)ccc2OC)c1,500,
0.42 µM,0.54 µM,Dose-dependent effect,Dose-dependent effect,Dose-dependent effect,Active,Active,Active,COc1cc2cc(NC(=O)c3ccc(O)c(CC=C(C)C)c3)c(=O)oc2c(C)c1OC1CCN(C)CC1,,2.26 µM
0.36 µM,0.7 µM,Dose-dependent effect,Dose-dependent effect,Dose-dependent effect,Active,Active,Active,COc1cc2cc(NC(=O)c3ccc(OC(C)=O)c(CC=C(C)C)c3)c(=O)oc2c(C)c1OCCCN(C)C,,1.46 µM
